Data from ChEMBL document CHEMBL4513216, “Probing the Open Global Health Chemical Diversity Library for Multistage-Active Starting Points for Next-Generation Antimalarials” (ACS Infect Dis, 2020).

Experiment: Toxicity liver stage against HepG2, at 10uM
Assay type: cell-based
Design: test concentration 10 uM, cell line HepG2-A16-CD81EGFP
Settings: human, HepG2-A16-CD81EGFP cells; read-out: INHIBITION
Summary of the method: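 Uninfected HepG2-A16-CD81EGFP cells, 3 × 10^3 per well, 1536-well, plated on prespotted compound at 10 μM final, parasite-free screening media added to match infected plates; puromycin 10 μM positive, DMSO 0.5% negative; run in parallel with 48 h PbLuc assay at 37 °C, 5% CO2; viability by CellTiter-Glo luminescence, normalized to controls.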

| Structure (SMILES) | cytotoxicity at 10 µM [%] |
| --- | --- |
| COc1cc2nc(C)n(CC(=O)NCC(C)C)c(=O)c2cc1OC | -4.76 |
| CC(=O)c1cccc(NC(=O)Cn2cnc(-c3ccccc3)cc2=O)c1 | -12.3 |
| CS(=O)(=O)N1CCN(c2ccc(Nc3ccccn3)nn2)CC1 | -6.01 |
| N#Cc1cccc(C(=O)N2CC(c3nc(-c4ccc[nH]c4=O)no3)C2)c1 | -4.13 |
| CS(=O)(=O)C1CCN(S(=O)(=O)c2ccc(F)c(F)c2)C1 (configuration not stated) | -9.52 |
| COCCN1CC2(CCN(Cc3ccco3)CC2)c2ccccc21 | 18.3 |
| CCOCC1CC2(CCN(C(=O)CC3=CCCCC3)CC2)CO1 (configuration not stated) | -3.95 |
| Cc1ccc(N2CCC3(CCC(=O)N3)CC2)nn1 | 0.903 |
| CCOCC1CN(C(=O)N2CCCC2)Cc2cnn(C)c21 (configuration not stated) | -0.96 |
| Cc1ccc(CN2CC[C@H]3C[C@H](c4nc(C5CC5)cs4)O[C@@H]3C2)o1 | 3.81 |
| COc1cc(OC)c(-n2nnc(C(=O)O)c2C)cc1Cl | -16.8 |
| CN1C(=O)C(C)(C)COc2cc(NS(=O)(=O)c3ccccc3)ccc21 | -7.89 |
| COCCO[C@@H]1CCN(C(=O)c2ccc(C)o2)[C@@H]1Cc1cnn(C)c1 | -12.8 |
| CCCNC(=O)NC(C)c1ccccn1 (configuration not stated) | -8.26 |
| Cc1nc(NC(=O)C(C)n2ncc(Br)c2C)sc1C (configuration not stated) | 10.3 |
| Cc1ccnc(C2(C)CCCN2S(=O)(=O)c2cccnc2)n1 (configuration not stated) | 5.95 |
| CC(=O)N1CCCC1(C)c1nc(C)no1 (configuration not stated) | 2.71 |
| O=C(O)c1cn2cc(C(F)(F)F)ccc2n1 | 3.52 |
| CN1CCN(C(=O)Cc2csc(-c3ccsc3)n2)C(c2ccccc2)C1 (configuration not stated) | -8.38 |
| Cc1ccnc2c1NC(=O)CN2C(=O)CCc1cccs1 | -19.5 |
| COc1cccc(COC(C)C(=O)NCc2nnc3n2CCC3)c1 (configuration not stated) | 8.67 |
| Cc1cc(NC(=O)N2CCN(C)CC2C)n(C(C)(C)C)n1 (configuration not stated) | 6.3 |
| CC(NC(=O)N1CCC1)c1ccc(S(N)(=O)=O)cc1 (configuration not stated) | -8.64 |

| Structure (SMILES) | cytotoxicity at 10 µM [%] |
| --- | --- |
| CC(C)(CNC(=O)C1CCCN(C(N)=O)C1)c1cccc(Cl)c1 (configuration not stated) | 1.75 |
| CC(C1CC1)N(C)Cc1nnc(-c2ccco2)o1 (configuration not stated) | -2.14 |
| Cc1cn2c(n1)CCC(NS(=O)(=O)c1sc(C)nc1C)C2 (configuration not stated) | -20.8 |
| CNC(=O)c1cccc(CCNS(C)(=O)=O)c1 | 13.4 |
| CN(C)c1ccc(C(=O)N2CCCC2c2ccc(Cl)cc2)cc1 (configuration not stated) | 1.21 |
| CN1CCCN(C(=O)NCCNc2ncccc2C#N)CC1 | 6.75 |
| COCCCn1ccc(NC(=O)NCc2cccc(N(C)C)c2)n1 | 2.4 |
| COCC(C)NC(=O)Nc1cc(-c2ccccc2C)nn1CCO (configuration not stated) | -14.3 |
| COc1c(CNCC(O)COc2ccc3c(c2)OCO3)c(C)nn1C (configuration not stated) | 3.07 |
| c1ccc2c(c1)CCC21CN(CCc2ccncc2)CCO1 (configuration not stated) | -0.934 |
| CC(C(=O)N1CCOCC1)N1CCc2cncnc2C1 (configuration not stated) | -5.05 |
| CC(C)(C)CC(=O)NCC(=O)Nc1ccn(Cc2ccccc2)n1 | 7.08 |
| CCC1COCCN1C(=O)NCc1cccc(-c2cnn(C)c2)c1 (configuration not stated) | -1.62 |
| CC(C)Cc1noc(COc2ccc(N(C)C(N)=O)cc2)n1 | 34.4 |
| CCn1nc(C)c(CNCCn2cc(C)cn2)c1C | -4.91 |
| O=C(c1ccc(O)nc1)N1CCN(C(=O)c2ccc(F)c(F)c2)CC1 | -10.3 |
| CN(C(=O)c1cccc(OCC(F)F)n1)c1ccc2c(c1)CCO2 | 43 |
| FC(F)(F)c1cc(NCCn2ncnn2)nc(-c2cccnc2)n1 | 18.9 |
| CCC(C(=O)N1CCCSCC1)N1CCCC1=O (configuration not stated) | 6.27 |
| Cc1cnn(CCNc2nc(C)cc(N(C)C)n2)c1 | 5.36 |
| CNc1nc(CNC(=O)Nc2ccc(OC)cc2C)cs1 | -8.17 |
| CCN(CC(=O)NC)S(=O)(=O)N1CCCCCC1 | 5.04 |
| CCCc1nc(C)c(C(=O)NS(=O)(=O)c2ccc(C#N)cc2)s1 | -12 |

| Structure (SMILES) | cytotoxicity at 10 µM [%] |
| --- | --- |
| O=C(c1ccco1)N1CCCC1C1CCN(Cc2ccccc2)CC1 (configuration not stated) | 0.821 |
| CN(C)c1cc(C(=O)NCCc2n[nH]c(=O)[nH]2)ccn1 | -1.89 |
| Cc1csc(N2CCN(Cc3cnc(C)s3)CC2C)n1 (configuration not stated) | 14.7 |
| CCN1CC2(CC1=O)CN(C(=O)NC(C)C)CCN(S(C)(=O)=O)C2 (configuration not stated) | -3.67 |
| CN1C(=O)C(c2cccnc2)CC12CCN(Cc1nccs1)CC2 (configuration not stated) | -1.16 |
| O=C(c1ccco1)N1CCc2onc(Cn3cccn3)c2C1 | -1.22 |
| Cc1nc2c(c(N3CCC(O)(CN4CCCC4)CC3)n1)CCN(C)CC2 | -2.84 |
| CCN(CC)C(=O)[C@@H]1C[C@H](NC(=O)c2ccn(C(C)(C)C)c2)CN1C | -19.3 |
| Cc1nc(C)n(CC(C)C(=O)N2CCC(N3CCC(O)CC3)CC2)n1 (configuration not stated) | 1.43 |
| CC(c1nccs1)n1cc(-c2cc(CN3CCCCC3)cs2)nn1 (configuration not stated) | 1.22 |
| Cc1cccc(C(=O)N2CCCC(c3nccn3Cc3cscn3)C2)n1 (configuration not stated) | -1.28 |
| Cc1nc(-c2cccnc2)ncc1C(=O)N1CCC(c2ncc[nH]2)CC1 | 0.626 |
| COc1ccc(NC(=O)N2CCC3(CC2)NC(=O)CC3C(=O)O)cc1Cl (configuration not stated) | -3.06 |
| CN(Cc1cnccn1)C(=O)c1ccc(CSc2nnc[nH]2)o1 | 1.22 |
| O=C(CCn1cccn1)N1CCC(C2CCN(c3ncccn3)CC2)C1 (configuration not stated) | 5.33 |
| CS(=O)(=O)N1CCc2[nH]cnc2C12CCN(C(=O)c1cccnc1)CC2 | 2.62 |
| Cc1cc(C(=O)N(C)C2CCN(C)C2)c2ccc(F)cc2n1 (configuration not stated) | -2.55 |
| COc1ccc(Cn2cc(C(=O)N(C)Cc3cnccn3)nn2)cc1 | 9.81 |
| Cc1ccccc1CN(Cc1ccncc1)CC(C)C | 11.9 |
| CCC1CCCCN1S(=O)(=O)c1c(N)noc1C (configuration not stated) | 9.5 |
| Cc1cnccc1N1CCCN(C(=O)CCCS(N)(=O)=O)CC1 | -18.7 |
| Cc1nnc(CN(C)C2CCN(CCc3ccccn3)CC2)o1 | 1.04 |
| Cc1cnn(CC2CCCN2Cc2nnc(C(C)C)o2)c1 (configuration not stated) | -20.3 |

| Structure (SMILES) | cytotoxicity at 10 µM [%] |
| --- | --- |
| Cn1ncc2c(N3CCN(C(=O)c4ccsc4)CC3)ncnc21 | -9.27 |
| CC(C(=O)NCc1ccc(N2CCCC2)nc1)n1cncn1 (configuration not stated) | -22.4 |
| CCc1nc(C2CCCN2Cc2ccn(C)c(=O)c2)no1 (configuration not stated) | -4.25 |
| CCN(CC)Cc1ccc(C(=O)N2CCN(CC(C)O)CC2)o1 (configuration not stated) | -9.65 |
| CCc1nnc2n1CCN(C(=O)c1nc(-c3ccco3)sc1C)C2 | -1.19 |
| CCN(CC)CC(=O)N1CCCC1Cn1cccn1 (configuration not stated) | -3.08 |
| COc1ccc(S(=O)(=O)NCc2cccnc2N(C)C)cc1 | 5.32 |
| CNC(=O)CS(=O)(=O)Cc1cc(Cl)c2c(c1)OCCO2 | -4.17 |
| CCOc1ccccc1CNC1CCCN(Cc2noc(C)n2)C1 (configuration not stated) | -13.1 |
| Cc1cccc(C2(CNC(=O)CO)CCCC2)c1 | -19.1 |
| O=C1C(NS(=O)(=O)c2ccc(F)c(F)c2)CCN1Cc1ccccc1 (configuration not stated) | -2.81 |
| Cc1cc(C)n(C2CN(CC(O)c3ccc(S(C)(=O)=O)cc3)C2)n1 (configuration not stated) | -12.9 |
| CC(C)c1noc(CCCC(=O)NCC2CCS(=O)(=O)C2)n1 (configuration not stated) | -22.3 |
| Cc1ccc(NC2CCN(C(=O)c3cccnc3N(C)C)CC2)nn1 | -12.1 |
| c1ccc2c(OCCN3CCn4c(nnc4C4CC4)C3)cccc2c1 | -3.87 |
| c1ccc(Cc2nnc(CN3CCn4c(nnc4C4CC4)C3)o2)cc1 | -0.192 |
| CN(C)C1CCCN(C(=O)NCc2ccccc2-n2cccn2)C1 (configuration not stated) | -4.14 |
| Cc1cc(C)cc(OCCN(C)C(=O)NC(C)c2nncn2C)c1 (configuration not stated) | -19.1 |
| CCOc1ncccc1CNC(=O)NCCNC(=O)c1ccco1 | 1.16 |
| Cc1cccc(C(=O)NCCCN2CCc3ccccc3C2)c1C | -4.71 |
| CCc1noc(CN(Cc2cccs2)CC2CCCO2)n1 (configuration not stated) | -8.66 |
| CCc1nccn1C1CCCN(C(=O)c2ccoc2C)C1 (configuration not stated) | -28 |
| COc1cc(CNCc2c(C)nn(C)c2N(C)C)ccc1OCCO | -7.59 |

| Structure (SMILES) | cytotoxicity at 10 µM [%] |
| --- | --- |
| Cc1cnn(CC2CN(Cc3nc(-c4ccccn4)no3)CCO2)c1 (configuration not stated) | -22.6 |
| Cc1nn(C)c(Cl)c1C1CCCN1CC(=O)Nc1cccnc1 (configuration not stated) | -17.2 |
| CC(=O)N1CCCN(C(=O)NC(C)Cn2cccn2)CC1 (configuration not stated) | -13 |
| CCc1nc(CN(C)C2CCN(Cc3nnc(C4CCC4)o3)C2)no1 (configuration not stated) | 0.239 |
| O=S(=O)(CCNC1CCc2ncnn2C1)c1ccc(Cl)cc1 (configuration not stated) | -32.2 |
| O=C(Cc1cn2ccccc2n1)N1CCCC(n2cccn2)C1 (configuration not stated) | -5.16 |
| Cn1ccc(CN2CCN(CC3CC3)CC2)cc1=O | -16.6 |
| Cc1nc(CN(C)C2CCN(Cc3c(C)noc3C)C2)no1 (configuration not stated) | 6.66 |
| Cc1noc(C(C)N2CCN(Cc3cccc(C#N)c3)CC2)n1 (configuration not stated) | -5.72 |
| Cc1cccnc1NC(=O)NCc1ccc(N2CCNC(=O)C2)cc1 | -8.85 |
| CN(Cc1nc(N2CCCC2)ncc1-c1ccncc1)C(=O)C(C)(C)C | 6.58 |
| Cc1ncc(CN2CCCC(O)(c3ccc(F)cc3)CC2)n1C (configuration not stated) | -4.04 |
| Cn1nc(COCC2CC2)c2c1CN(CC1CC1)CC2 | 13.8 |
| CCC(=O)N1CC[C@H]2[C@H](C[C@@H](Cn3cccn3)N2c2nccs2)C1 | 5.68 |
| CN1CCc2ncc(CNc3cc(N(C)C)ncn3)n2CC1 | 0.749 |
| CC(C)CCN1C2(CCN(C(=O)CN(C)C)C2)c2ccccc2S1(=O)=O (configuration not stated) | -4.14 |
| CN(C)C(=O)[C@@H]1C[C@@H]2CCN(C3CCOCC3)C[C@H]2O1 | 7.86 |
| COCc1n[nH]c2c1CN(C(=O)c1ccncc1)C2 | 16.6 |
| Cc1cccc(CN2C[C@@H]3C[C@H](C(=O)NCc4cccnc4)[C@H](C2)O3)c1 | -5.98 |
| O=C(CSc1ncccn1)N1C[C@@H]2CC[C@H]1CN(Cc1ccncc1)C2 | -13 |
